Assay results from different studies.
Compare with care: the assays were run in different laboratories.
Effect on: cell growth or viability

With `COc1ccc(-c2nn(-c3ccccc3)cc2C=Nc2c(N)nc(S)nc2O)cc1` the CC50 was 17.3 µM (Jurkat; 48 h).
`Cc1c(-c2ccc(N3CCc4cccc(C(=O)Nc5nc6ccccc6s5)c4C3)nc2C(=O)O)cnn1CC12CC3CC(C1)CC(C(=O)NCCOCCOCCOCCNc1cccc4c1C(=O)N(C1CCC(=O)NC1=O)C4=O)(C3)C2` (centres unmarked) has an IC50 of 0.0846 µM (MOLT-4; MTS; 48 h).
With `Cc1cc(=O)oc2cc(OCCCCSC#N)ccc12` the GI50 was 2.5 µM (T47D; SRB).
The IC50 of `Cc1ncsc1-c1ccc([C@H](C)NC(=O)[C@@H]2C[C@@H](O)CN2C(=O)[C@@H](NC(=O)CCCCS(=O)(=O)NC(=O)c2nc(N3CCc4cccc(C(=O)Nc5nc6ccccc6s5)c4C3)ccc2-c2cnn(CC34CC5CC(CC(C5)C3)C4)c2C)C(C)(C)C)cc1` is reported as 0.0084 µM (MOLT-4; MTS; 48 h).
With `Nc1nc(S)nc(O)c1N=Cc1cn(-c2ccccc2)nc1-c1ccc(Cl)cc1` the CC50 was over 20 µM (Jurkat; 48 h).
The inhibition of `Cc1nc(Nc2ncc(C(=O)Nc3c(C)cccc3Cl)s2)cc(N2CC[C@H](O)C2)n1` is reported as 33% (SU-DHL-2; ATP luminescence; 10 µM; 72 h).
`Cc1nc(NC(=O)N2CCC[C@H]2C(N)=O)sc1-c1ccnc(C(C)(C)C(F)(F)F)c1` has an EC50 of 3.07 µM (TCC-SUP; ATP luminescence; 5 days).
For `N#CSCc1cc(=O)oc2cc(O)ccc12`, the GI50 was 5.9 µM (T47D; SRB).
The IC50 of `Cc1ncsc1-c1ccc([C@@H](C)NC(=O)[C@H]2C[C@H](O)CN2C(=O)[C@H](NC(=O)CCCCNC(=O)C23CC4CC(CC(Cn5ncc(-c6ccc(N7CCc8cccc(C(=O)Nc9nc%10ccccc%10s9)c8C7)nc6C(=O)O)c5C)(C4)C2)C3)C(C)(C)C)cc1` is reported as over 1 µM (MOLT-4; MTS; 48 h).
The IC50 of `FC(F)(F)c1cc(OCc2cc(-c3ccccc3)no2)c2ccccc2n1` is reported as 32.1 µM (LN-229; MTS; 72 h).
`Nc1nc(S)nc(O)c1N=Cc1cn(-c2ccccc2)nc1-c1ccc([N+](=O)[O-])cc1` gave a CC50 of over 40 µM (Jurkat; 48 h).
The IC50 of `Cc1ncsc1-c1ccc([C@H](CC(=O)NCCNC(=O)c2nc(N3CCc4cccc(C(=O)Nc5nc6ccccc6s5)c4C3)ccc2-c2cnn(CC34CC5CC(CC(C5)C3)C4)c2C)NC(=O)[C@@H]2C[C@@H](O)CN2C(=O)[C@@H](NC(=O)C2(C#N)CC2)C(C)(C)C)cc1` is reported as 0.0235 µM (MOLT-4; MTS; 48 h).
The viability of `O=C(C[C@@H](C(F)F)n1ccc(F)n1)N1CCC(O)(Cn2cnc3c(cnn3-c3ccc(F)cc3)c2=O)CC1` is reported as 18.3% (LNCaP; CCK-8; 0.1235 µM).
`O=c1[nH]ncc(NN=Cc2cn(-c3ccccc3)nc2-c2cc3ccccc3oc2=O)c1Cl` gave a CC50 of over 40 µM (Jurkat; 48 h).
